According to publication PMC9197538 (CPT: Pharmacometrics & Systems Pharmacology, 2022):

How the values were obtained:
[1] = no reference given; cited from earlier work
[2] = Model-based simulations of exposure; design: species or system human; settings: age 18–86 years, race, sex, body weight 37.3–132 kg, mild‐to‐moderate renal impairment, mild‐to‐moderate hepatic impairment
[3] = type: in vivo, human
How it was run: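 Joint semi-mechanistic fit of plasma data for the parent and two active metabolites, from healthy-volunteer single doses (20–160 mg) and patient q.d. dosing. Parent: two compartments, three absorption transit compartments. Metabolites: two and one compartments. An enzyme compartment's production follows Emax/EC50 on the molar sum, assuming equal molar potency. IIV is exponential, log-normal. BLOQ handled by modified M6.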

[4] = tested on: EGFRex20ins‐positive mNSCLC; settings: 160 mg q.d., cited from earlier work
[5] = tested on: CYP3A; settings: cited from earlier work
[6] = cited from earlier work
[7] = single oral dose radiolabeled mobocertinib 160 mg; cited from earlier work
[8] = after single‐dose administration; cited from earlier work
[9] = low‐fat or high‐fat meal compared with fasting; cited from earlier work
[10] = final population PK model, untransformed parameter
[11] = platinum‐pretreated patients with EGFRex20ins‐positive mNSCLC

SMILES: C=CC(=O)Nc1cc(Nc2ncc(C(=O)OC(C)C)c(-c3cn(C)c4ccccc34)n2)c(OC)cc1N(C)CCN(C)C [mobocertinib]
- Biopharmaceutics Classification System class [1]: Class 1
- permeability [1]: high permeability
- solubility [1]: highly soluble
- effect of covariates on mobocertinib PK [2]: No clinically meaningful differences
- IIV CL/F [3, 10]: 49.6%
- IIV Ka (interindividual variability) [3, 10]: 45.7%
- IIV Vc/F [3, 10]: 48.7%
- Ka, absorption rate constant [3, 10]: 2.12 h⁻¹
- Residual variability, additive error on log scale [3, 10]: 41.4%
- Kenz, rate constant for enzyme synthesis/degradation ([3]; final population PK model, enzyme (auto-induction) compartment): 0.00392 h⁻¹
- Emax, maximal induction effect ([3]; final population PK model, enzyme compartment, molar sum of the three moieties): 0.781
- Vd/F ([3]; human, plasma, oral, Vss/F, apparent volume of distribution at steady state, geometric mean (%CV 38%), derived from the final population PK model): 3510 L
- median duration of response per IRC [4]: 17.5 months
- median overall survival [4]: 24.0 months
- confirmed objective response rate (ORR) per independent review committee (IRC) [4, 11]: 28%
- confirmed objective response rate (ORR) per investigators [4, 11]: 35%
- CYP3A substrate and inducer status (in vitro) [5]: both substrates and inducers of CYP3A
- CYP3A inhibition and induction (in vitro) ([5]; ref data on file, Takeda Development Center Americas): inhibitors and inducers of CYP3A
- decrease of molar sum AUC0–∞ ([6]; co‐administration with strong CYP3A inducer rifampin): 95%
- increase of molar sum AUC0–∞ of mobocertinib, AP32960, and AP32914 ([6]; co‐administration with strong CYP3A inhibitor itraconazole): 527%
- dose recovered in feces [7]: ~ 76%
- dose recovered in urine [7]: 4%
- percentage of administered dose recovered in feces as this moiety [7]: ~ 6%
- percentage of administered dose recovered in urine as this moiety [7]: ~ 1%
- mean half‐life [8]: 20 h
- food effect on molar sum AUC [9]: no clinically meaningful differences
